Results on two compounds are retold here after ChEMBL document CHEMBL3407398, “Comparison between loureirin A and cochinchinenin C on the interaction with human serum albumin” (Eur J Med Chem, 2015).

Holding throughout (conditions): isolated protein
For data set [1], the target named is T1, Albumin (Homo sapiens, UniProt P02768). The data set can be described thus: Binding affinity to human serum albumin assessed as quenching constant at 300K by fluorescence spectroscopy. It counts as ADME. Put shortly: (§1)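 Fatty-acid-free HSA, 1.5 × 10^-6 M in 0.1 M Tris-HCl pH 7.4 with 0.1 M NaCl, titrated with ligand from ethanol stock. Each addition equilibrated 5 min. Emission recorded 300–450 nm with excitation at 280 nm, at 300, 305 and 310 K. Constants taken from the linear low-concentration region of Stern-Volmer F0/F plots.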
T1 sequence (P02768 whole entry): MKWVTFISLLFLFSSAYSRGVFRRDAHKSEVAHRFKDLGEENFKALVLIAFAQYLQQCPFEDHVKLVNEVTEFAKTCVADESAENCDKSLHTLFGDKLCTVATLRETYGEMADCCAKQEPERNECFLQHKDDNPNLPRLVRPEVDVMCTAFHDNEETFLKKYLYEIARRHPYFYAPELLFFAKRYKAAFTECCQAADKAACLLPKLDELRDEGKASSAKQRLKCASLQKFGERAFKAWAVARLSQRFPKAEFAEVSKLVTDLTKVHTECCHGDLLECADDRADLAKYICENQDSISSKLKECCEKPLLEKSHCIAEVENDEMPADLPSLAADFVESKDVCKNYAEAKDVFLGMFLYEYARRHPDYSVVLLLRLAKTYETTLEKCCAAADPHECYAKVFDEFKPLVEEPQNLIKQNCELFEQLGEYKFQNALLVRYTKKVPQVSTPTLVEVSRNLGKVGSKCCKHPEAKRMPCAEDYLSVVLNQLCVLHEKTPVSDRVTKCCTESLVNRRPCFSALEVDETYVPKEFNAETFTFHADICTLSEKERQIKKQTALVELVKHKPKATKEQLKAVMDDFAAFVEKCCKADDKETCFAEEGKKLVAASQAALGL

Data set [2] concerns the target T1, Albumin. As to the kind of experiment: Binding affinity to human serum albumin assessed as Stem-Volmer quenching constant at 310K by fluorescence spectroscopy. The data set is classed as ADME. Put shortly:
as §1

The target in data set [3] is T1, Albumin. The data set can be described thus: Binding affinity to human serum albumin assessed as induction of protein conformational changes by measuring reduction in intensity along with blue shift in peak 1 by three-dimensional fluorescence spectroscopy. Also on record: scale not given: the % may be the effect or the level left. Put shortly:
(§2)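 3-D fluorescence of HSA at 1.5 × 10^-6 M, alone and with ligand at a 2:1 ligand/HSA molar ratio, in Tris-HCl pH 7.4 buffer. Excitation scanned 200–480 nm in 10 nm steps, with emission recorded 220–500 nm. Changes in intensity and position of peak 1 were compared.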

Data set [4] addresses T1, Albumin. The data set can be described thus: Binding affinity to human serum albumin assessed as free energy change at 300K by thermodynamic analysis.
In data set [5] the target is T1, Albumin. As to the kind of experiment: Binding affinity to human serum albumin assessed as Stem-Volmer quenching constant at 300K by fluorescence spectroscopy. It counts as ADME. Put shortly: as §1
Data set [6] concerns the target T1, Albumin. As to the kind of experiment: Binding affinity to human serum albumin assessed as free energy change at 310K by thermodynamic analysis.
Data set [7] addresses T1, Albumin. As to the kind of experiment: Binding affinity to human serum albumin assessed as induction of protein conformational changes by synchronous fluorescence spectroscopy.
The target in data set [8] is T1, Albumin. The data set can be described thus: Binding affinity to human serum albumin assessed as binding constant at 305K by Stem-Volmer plot. The data set is classed as ADME. Put shortly: (§3)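 Fatty-acid-free HSA, 1.5 × 10^-6 M in 0.1 M Tris-HCl pH 7.4 / 0.1 M NaCl, was titrated with ligand from ethanol stock and equilibrated 5 min per addition. Emission was read 300–450 nm (excitation 280 nm) at 300, 305 and 310 K. Binding constants came from the quenching data across these temperatures, and thermodynamic parameters from their temperature dependence.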

Data set [9] addresses T1, Albumin. As to the kind of experiment: Binding affinity to human serum albumin assessed as free energy change at 305K by thermodynamic analysis.
Data set [10] has as its target T1, Albumin. The data set can be described thus: Binding affinity to human serum albumin assessed as enthalpy change at 300K by thermodynamic analysis. It counts as ADME. Put shortly:
as §3

Data set [11] has as its target T1, Albumin. As to the kind of experiment: Binding affinity to human serum albumin assessed as binding constant at 310K by Stem-Volmer plot. The data set is classed as ADME. Put shortly: as §3
In data set [12] the target is T1, Albumin. The data set can be described thus: Binding affinity to human serum albumin assessed as quenching constant at 310K by fluorescence spectroscopy. The data set is classed as ADME. Put shortly:
as §1

The target of data set [13] is T1, Albumin. The data set can be described thus: Binding affinity to human serum albumin assessed as quenching constant at 305K by fluorescence spectroscopy. The data set is classed as ADME. Put shortly: as §1
Data set [14] addresses T1, Albumin. The data set can be described thus: Binding affinity to human serum albumin assessed as Stem-Volmer quenching constant at 305K by fluorescence spectroscopy. It counts as ADME. Put shortly: as §1
In data set [15] the target is T1, Albumin. The data set can be described thus: Binding affinity to human serum albumin by UV-vis spectrophotometry. The data set is classed as ADME. Put shortly:
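UV-vis absorption titration at room temperature in a 10 mm quartz cuvette. HSA was held at 1.5 × 10^-6 M while ligand was varied 0–18 × 10^-6 M, and absorbance change at 280 nm was followed. Spectra of ligand alone at 1.5 × 10^-6 M were also recorded.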

The target in data set [16] is T1, Albumin. The data set can be described thus: Binding affinity to human serum albumin assessed as binding constant at 300K by Stem-Volmer plot. The data set is classed as ADME. Put shortly:
as §3

Data set [17] has as its target T1, Albumin. The data set can be described thus: Binding affinity to human serum albumin assessed as induction of protein conformational changes by measuring reduction in intensity along with red shift in peak 1 by three-dimensional fluorescence spectroscopy. Also on record: scale not given: the % may be the effect or the level left. Put shortly:
as §2

For the compound `COc1ccc(C(CCc2ccc(O)cc2OC)c2cc(CCC(=O)c3ccc(O)cc3)c(OC)cc2O)cc1` (configuration not stated) [COCHINCHINENIN C], the values for the Kq in data set [1], in data set [12] and in data set [13] were 17.69 ×10¹² /M/s, 12.15 ×10¹² /M/s and 14.95 ×10¹² /M/s, respectively. Further, the KSV is on record as 12.15 ×10⁴ /M in data set [2], 17.69 ×10⁴ /M in data set [5] and 14.95 ×10⁴ /M in data set [14]. The Activity is on record as 14% in data set [3], “Active” in data set [7] and “Active” in data set [15]. Besides, the deltaG in data set [4] is -7.431 kcal/mol; in [6], -7.232 kcal/mol; in [9] it was -7.33 kcal/mol. Further, the K was 18.62 ×10⁴ /M in data set [8], 12.32 ×10⁴ /M in data set [11] and 25.32 ×10⁴ /M in data set [16]. For the same compound, the deltaH in data set [10] was -13.37 kcal/mol.

With `COc1ccc(CCC(=O)c2ccc(O)cc2)c(OC)c1`, the Kq in data set [1] was 9.85 ×10¹² /M/s; in data set [12] it was 6.24 ×10¹² /M/s; in data set [13], 7.98 ×10¹² /M/s. In addition, the values for the KSV in data set [2], in data set [5] and in data set [14] were 6.24 ×10⁴ /M, 9.85 ×10⁴ /M and 7.98 ×10⁴ /M, respectively. Further, the figures for the deltaG in [4], in [6] and in data set [9] were -6.998 kcal/mol, -6.977 kcal/mol and -6.986 kcal/mol, respectively. Besides, the figures for the Activity in [17], in data set [7] and in data set [15] were 28%, “Active” and “Active”, respectively. The K in [8] stood at 9.51 ×10⁴ /M; in [11], 8.56 ×10⁴ /M; in data set [16] it was 12.91 ×10⁴ /M. For the same compound, the deltaH in data set [10] was -7.643 kcal/mol.
